Assay results reported in ChEMBL document CHEMBL5247578, “Effective synthesis of benzimidazoles-imidazo[1,2-a]pyrazine conjugates: A comparative study of mono-and bis-benzimidazoles for antitumor activity” (Eur J Med Chem, 2019).

What was measured:
U-251 = assay: Growth inhibition against human U-251 cells incubated for 48 hrs by sulforhodamine B assay; assay type: functional
MDA-MB-468 [1] = assay: Antiproliferative activity against human MDA-MB-468 cells assessed as cell growth at 0.00001 M incubated for 48 hrs by SRB assay relative to control; assay type: functional; details: read-out: Activity
Calf thymus DNA = assay: Displacement of ethidium bromide from calf thymus DNA assessed as quenching constant upto 85 uM by fluorescence based spectroscopic analysis; assay type: nucleic-acid assay; details: Bos taurus
PC-3 [2] = assay: Antiproliferative activity against human PC-3 cells assessed as cell growth at 0.0001 M incubated for 48 hrs by SRB assay relative to control; assay type: functional; details: read-out: Activity
MOLT-4 [3] = assay: Antiproliferative activity against human MOLT-4 cells assessed as cell growth at 0.000001 M incubated for 48 hrs by SRB assay relative to control; assay type: functional; details: read-out: Activity
UACC-62 [4] = assay: Antiproliferative activity against human UACC-62 cells assessed as cell growth at 0.0000001 M incubated for 48 hrs by SRB assay relative to control; assay type: functional; details: dose 100 nM, read-out: Activity
M14 [5] = assay: Antiproliferative activity against human M14 cells assessed as cell growth at 0.0000001 M incubated for 48 hrs by SRB assay relative to control; assay type: functional; details: dose 100 nM, read-out: Activity
NCI-H322M = assay: Growth inhibition against human NCI-H322M cells assessed as total growth inhibitory concentration incubated for 48 hrs by sulforhodamine B assay; assay type: functional
UACC-62 [6] = assay: Growth inhibition against human UACC-62 cells incubated for 48 hrs by sulforhodamine B assay; assay type: functional
MDA-MB-468 [7] = assay: Growth inhibition against human MDA-MB-468 cells incubated for 48 hrs by sulforhodamine B assay; assay type: functional
BT-549 [8] = assay: Antiproliferative activity against human BT-549 cells assessed as cell growth inhibition by measuring lethal concentration incubated for 48 hrs by sulforhodamine B assay; assay type: functional; details: read-out: LC50 (the source's name)
HCT-116 = assay: Antiproliferative activity against human HCT-116 cells assessed as cell growth at 0.000001 M incubated for 48 hrs by SRB assay relative to control; assay type: functional; details: read-out: Activity
In short: (§1)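 NCI-60 five-dose screen (10^-4 to 10^-8 M). Cells grown in RPMI 1640 with 5% FBS and 2 mM L-glutamine, plated at 5,000-40,000 cells/well and preincubated 24 h. Drug given from DMSO stock, then 48 h at 37 °C, 5% CO2. For adherent lines, cells fixed with cold TCA, SRB-stained and read at 515 nm. Percent growth taken against time-zero and untreated control.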

OVCAR-5 = assay: Antiproliferative activity against human OVCAR-5 cells assessed as cell growth at 0.00001 M incubated for 48 hrs by SRB assay relative to control; assay type: functional; details: read-out: Activity
UO-31 [9] = assay: Antiproliferative activity against human UO-31 cells assessed as cell growth at 0.00001 M incubated for 48 hrs by SRB assay relative to control; assay type: functional; details: read-out: Activity
RPMI-8226 = assay: Growth inhibition against human RPMI-8226 cells assessed as total growth inhibitory concentration incubated for 48 hrs by sulforhodamine B assay; assay type: functional
MCF7 = assay: Antiproliferative activity against human MCF7 cells assessed as cell growth at 0.0001 M incubated for 48 hrs by SRB assay relative to control; assay type: functional; details: read-out: Activity
UO-31 [10] = assay: Antiproliferative activity against human UO-31 cells assessed as cell growth at 0.00000001 M incubated for 48 hrs by SRB assay relative to control; assay type: functional; details: dose 10 nM, read-out: Activity
SK-OV-3 [11] = assay: Antiproliferative activity against human SK-OV-3 cells assessed as cell growth at 0.0000001 M incubated for 48 hrs by SRB assay relative to control; assay type: functional; details: dose 100 nM, read-out: Activity
A549 [12] = assay: Antiproliferative activity against human A549 cells assessed as cell growth at 0.0000001 M incubated for 48 hrs by SRB assay relative to control; assay type: functional; details: dose 100 nM, read-out: Activity
In short: (§2)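 NCI-60 five-dose screen over 10^-4–10^-8 M (10-fold dilutions). Cells grown in RPMI 1640 with 5% FBS and 2 mM L-glutamine, seeded at 5,000–40,000 cells/well and preincubated 24 h. Drug from DMSO stock, 48 h at 37 °C, 5% CO2. Adherent cells TCA-fixed and stained with 0.4% SRB; A515 read. Percent growth = (Ti−Tz)/(C−Tz)×100, or (Ti−Tz)/Tz×100 when Ti<Tz.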

SF-295 [13] = assay: Antiproliferative activity against human SF-295 cells assessed as cell growth at 0.00001 M incubated for 48 hrs by SRB assay relative to control; assay type: functional; details: read-out: Activity
MDA-MB-435 = assay: Antiproliferative activity against human MDA-MB-435 cells assessed as cell growth at 0.0000001 M incubated for 48 hrs by SRB assay relative to control; assay type: functional; details: dose 100 nM, read-out: Activity
HCC 2998 = assay: Antiproliferative activity against human HCC 2998 cells assessed as cell growth at 0.0000001 M incubated for 48 hrs by SRB assay relative to control; assay type: functional; details: dose 100 nM, read-out: Activity; in short: as §1
A549 [14] = assay: Antiproliferative activity against human A549 cells assessed as cell growth inhibition by measuring lethal concentration incubated for 48 hrs by sulforhodamine B assay; assay type: functional; details: read-out: LC50 (the source's name)
SF-295 [15] = assay: Antiproliferative activity against human SF-295 cells assessed as cell growth at 0.0000001 M incubated for 48 hrs by SRB assay relative to control; assay type: functional; details: dose 100 nM, read-out: Activity
MOLT-4 [16] = assay: Growth inhibition against human MOLT-4 cells assessed as total growth inhibitory concentration incubated for 48 hrs by sulforhodamine B assay; assay type: functional
M14 [17] = assay: Antiproliferative activity against human M14 cells assessed as cell growth at 0.000001 M incubated for 48 hrs by SRB assay relative to control; assay type: functional; details: read-out: Activity
PC-3 [18] = assay: Growth inhibition against human PC-3 cells assessed as total growth inhibitory concentration incubated for 48 hrs by sulforhodamine B assay; assay type: functional
BT-549 [19] = assay: Antiproliferative activity against human BT-549 cells assessed as cell growth at 0.000001 M incubated for 48 hrs by SRB assay relative to control; assay type: functional; details: read-out: Activity; in short: as §2
COLO 205 [20] = assay: Antiproliferative activity against human COLO 205 cells assessed as cell growth at 0.0000001 M incubated for 48 hrs by SRB assay relative to control; assay type: functional; details: dose 100 nM, read-out: Activity; in short: as §2
SK-OV-3 [21] = assay: Antiproliferative activity against human SK-OV-3 cells assessed as cell growth inhibition by measuring lethal concentration incubated for 48 hrs by sulforhodamine B assay; assay type: functional; details: read-out: LC50 (the source's name)
SF-268 = assay: Antiproliferative activity against human SF-268 cells assessed as cell growth at 0.000001 M incubated for 48 hrs by SRB assay relative to control; assay type: functional; details: read-out: Activity
T47D = assay: Growth inhibition against human T47D cells incubated for 48 hrs by sulforhodamine B assay; assay type: functional
COLO 205 [22] = assay: Growth inhibition against human COLO 205 cells assessed as total growth inhibitory concentration incubated for 48 hrs by sulforhodamine B assay; assay type: functional
HL-60 [23] = assay: Growth inhibition against human HL-60 cells incubated for 48 hrs by sulforhodamine B assay; assay type: functional
HL-60 [24] = assay: Antiproliferative activity against human HL-60 cells assessed as cell growth at 0.0001 M incubated for 48 hrs by SRB assay relative to control; assay type: functional; details: read-out: Activity; in short: as §1
NCI-H23 = assay: Antiproliferative activity against human NCI-H23 cells assessed as cell growth inhibition by measuring lethal concentration incubated for 48 hrs by sulforhodamine B assay; assay type: functional; details: read-out: LC50 (the source's name)
DU-145 = assay: Antiproliferative activity against human DU-145 cells assessed as cell growth at 0.0000001 M incubated for 48 hrs by SRB assay relative to control; assay type: functional; details: dose 100 nM, read-out: Activity; in short: as §2

Row | Structure (SMILES) | GI50 (U-251) [µM] | growth at 10 µM (MDA-MB-468 [1]) [%] | Kq (Calf thymus DNA) | growth at 100 µM (PC-3 [2]) [%] | growth at 1 µM (MOLT-4 [3]) [%] | growth at 0.1 µM (UACC-62 [4]) [%] | growth at 0.1 µM (M14 [5]) [%] | TGI (NCI-H322M) [µM] | GI50 (UACC-62 [6]) [µM] | GI50 (MDA-MB-468 [7]) [µM] | CC50 (BT-549 [8]) [µM] | growth at 1 µM (HCT-116) [%] | growth at 10 µM (OVCAR-5) [%] | growth at 10 µM (UO-31 [9]) [%] | TGI (RPMI-8226) [µM] | growth at 100 µM (MCF7) [%] | growth at 0.01 µM (UO-31 [10]) [%] | growth at 0.1 µM (SK-OV-3 [11]) [%] | growth at 0.1 µM (A549 [12]) [%] | growth at 10 µM (SF-295 [13]) [%] | also measured
1 | c1ccc(Cn2cnc3ccc(-c4nc(-c5ccc6c(c5)ncn6C5CCCCC5)cn5ccnc45)cc32)cc1 | 1.99 | -49 | 0.74 10^12/M/s | -3 | 64 | 90 | 91 | > 100 | 1.98 | 1.92 | 5.96 | 54 | -3 | -40 | 4.5 | 8 | 91 | 95 | 109 | -82 | growth at 0.1 µM (MDA-MB-435): 98%; growth at 0.1 µM (HCC 2998): 98%; CC50 (A549 [14]): > 100 µM; growth at 0.1 µM (SF-295 [15]): 92%; TGI (MOLT-4 [16]): > 100 µM; growth at 1 µM (M14 [17]): 65%; TGI (PC-3 [18]): 7.55 µM; growth at 1 µM (BT-549 [19]): 62%; growth at 0.1 µM (COLO 205 [20]): 99%; CC50 (SK-OV-3 [21]): > 100 µM; growth at 1 µM (SF-268): 82%; GI50 (T47D): 1.49 µM; TGI (COLO 205 [22]): 3.99 µM; GI50 (HL-60 [23]): 2.88 µM; growth at 100 µM (HL-60 [24]): -18%; CC50 (NCI-H23): 1.33 µM; growth at 0.1 µM (DU-145): 98%
2 | COc1ccc(-c2cn3ccnc3c(-c3ccc4ncn(C5CCCCC5)c4c3)n2)cc1 | 2.22 | 21 | 0.82 10^12/M/s | 24 | 78 | 90 | 95 | > 100 | 0.434 | 0.863 | > 100 | 23 | 31 | 14 | > 100 | 24 | 91 | 88 | 103 | -29 | growth at 0.1 µM (MDA-MB-435): 92%; growth at 0.1 µM (HCC 2998): 94%; CC50 (A549 [14]): > 100 µM; growth at 0.1 µM (SF-295 [15]): 91%; TGI (MOLT-4 [16]): > 100 µM; growth at 1 µM (M14 [17]): 38%; TGI (PC-3 [18]): > 100 µM; growth at 1 µM (BT-549 [19]): 26%; growth at 0.1 µM (COLO 205 [20]): 102%; CC50 (SK-OV-3 [21]): > 100 µM; growth at 1 µM (SF-268): 65%; GI50 (T47D): 0.76 µM; TGI (COLO 205 [22]): 14.4 µM; GI50 (HL-60 [23]): 1.06 µM; growth at 100 µM (HL-60 [24]): -7%; CC50 (NCI-H23): > 100 µM; growth at 0.1 µM (DU-145): 102%
